A selection: hits, their analogues and other compounds. The true share with any hit is near 2%.
ASAP1 inh: inhibitors of human ASAP1 ArfGAP activity; Q9ULH1; ASAP1-stimulated ARF1 GTP hydrolysis, GDP FP detection; inhibition, % at 16.5 µM; hit rate 0.19% among 360,000; AID 624377; in the data active = inhibition above about 25%
ARFGAP1 inhibitor: inhibits rat ARF GTPase activating protein 1; Arfgap1-stimulated ARF1 GTP hydrolysis, GDP FP detection; inhibition, % at 16.5 µM; hit rate 0.26% among 360,000; AID 651572; Q62848;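 active = inhibition above a per-plate limit, mean inhibition of low control wells plus 3 SD, cut at about 25% in these data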
Target sequence (Q62848 1-136 limits assumed): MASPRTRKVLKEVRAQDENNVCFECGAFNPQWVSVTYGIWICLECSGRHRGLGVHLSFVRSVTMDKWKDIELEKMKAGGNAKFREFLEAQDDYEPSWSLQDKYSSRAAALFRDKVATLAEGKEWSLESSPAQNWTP
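System: truncated rat Arfgap1 GAP domain / Medium: HEPES-based buffer, pH 7.5 / Also added: N-terminally truncated human ARF1-GTP substrate / Incubation: enzyme reaction 120 min at 25 °C after 20 min preincubation / Measured by: FP of antibody-bound GDP Alexa 633 tracer, ex 620/em 688 nm / Replicates: singlicate, each compound tested once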
LEDGF integ inh: blocks HIV-1 LEDGF/p75-dependent DNA integration; inhibition, % at 3.7 µM; TR-FRET IN-LEDGF/p75 DNA integration, Eu/Cy5; hit rate 0.64% among 370,000;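 active = inhibition above the screen-wide mean plus 3 SD, cut at about 13% in these data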;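 also: signal is the Cy5 over europium emission ratio at 671 and 618 nm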
TDP2 inh: TDP2 (human) inhibition, absorbance primary screen; AID 720702; hit rate 0.34% among 370,000; recombinant TDP2, T5PNP hydrolysis, p-nitrophenol absorbance 415 nm; O95551; inhibition, % at 12.8 µM;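 active = inhibition above the mean of all tested compounds plus 3 SD, set per campaign, cut at about 25% in these data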
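Test system: Human TDP2 enzyme | Reagent: 5 mM T5PNP | Compound dosing: 12.8 µM single point, 1% DMSO | Incubation: Enzyme reaction with compound for 2 h at 37 °C | Technique: p-Nitrophenol epi absorbance | Read-out: % inhibition relative to enzyme-containing and enzyme-free wells | Benchmarks: High control without enzyme, low control DMSO plus TDP2 | Replicates: Singlicate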
UHRF1 MBD2 ctr: blocks human UHRF1 binding to methylated DNA | Q96T88 | UHRF1 binding to methylated oligo, TR-FRET | inhibition, % at 4.4 µM | hit rate 0.75% among 370,000;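 also: UHRF1 SRA domain binding a hemimethylated CpG hairpin DNA probe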
MBD2 DNA inh: blocks human MBD2 binding to methylated DNA; Q9UBB5; TR-FRET, MBD2 binding to methylated oligonucleotide; inhibition, % at 4.4 µM; hit rate 0.31% among 370,000; in the data active = inhibition above about 13%
Target sequence (Q9UBB5 whole entry, looked up): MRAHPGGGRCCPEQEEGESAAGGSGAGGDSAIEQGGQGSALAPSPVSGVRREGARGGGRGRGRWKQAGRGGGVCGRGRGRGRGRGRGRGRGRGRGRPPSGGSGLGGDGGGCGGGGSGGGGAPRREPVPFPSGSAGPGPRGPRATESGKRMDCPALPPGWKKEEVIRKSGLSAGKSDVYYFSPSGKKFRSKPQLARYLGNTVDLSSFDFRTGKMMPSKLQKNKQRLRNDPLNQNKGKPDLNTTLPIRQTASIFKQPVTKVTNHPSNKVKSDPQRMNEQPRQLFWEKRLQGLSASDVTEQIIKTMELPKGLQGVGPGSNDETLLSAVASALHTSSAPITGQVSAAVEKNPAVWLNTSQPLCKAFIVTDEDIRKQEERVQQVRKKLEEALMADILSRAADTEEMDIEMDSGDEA
UHRF1 DNA bind: UHRF1 methyl-oligo binding inhibition as MBD2 counter-screen; shares compounds with MBD2 DNA inh; hit rate 25% among 1,000; inhibition, % at 4.4 µM; UHRF1 binding to methylated oligonucleotide, TR-FRET;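 also: UHRF1 SRA domain binding a labeled hemimethylated CpG hairpin DNA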
MBD2 confirm: MBD2-DBD methyl-DNA binding inhibition, TR-FRET confirmation; hit rate 26% among 1,000; TR-FRET MBD2-DBD binding to methylated oligonucleotide; shares compounds with MBD2 DNA inh; AID 720531; inhibition, % at 4.4 µM; in the data active = inhibition above about 14%
Each line names hits and unclear results; the compound was inactive in the other large screens (follow-up assays come after a bar, where shown); ! = not confirmed by another sample. Rule as the data show it, unless noted: active = inhibition above about 21%; inactive = the rest.

Cc1cc(N2CCCN(C)CC2)n2nc(C)nc2n1	none (no result: ASAP1 inh, ARFGAP1 inhibitor)
Cc1cc(C)c2c(N)c3ccccc3nc2n1	UHRF1 MBD2 ctr 22.0, MBD2 DNA inh 20.3 | UHRF1 DNA bind 21.2 | MBD2 confirm 25.1
COc1cccc2c1C(=O)c1c(O)c3c(c(O)c1C2=O)C[C@](O)(C(C)=O)C[C@H]3O[C@@H]1C[C@@H](N)[C@@H](O)[C@@H](C)O1	UHRF1 MBD2 ctr 93, MBD2 DNA inh 112 | UHRF1 DNA bind 101 | MBD2 confirm 111
Cc1ccc(S(=O)(=O)Nc2ccccc2N=Cc2c(F)c(F)c(F)c(F)c2F)cc1	MBD2 DNA inh 13.8 | UHRF1 DNA bind inactive | MBD2 confirm inactive
COc1cccc(NC(=O)Nc2nnc(Cc3ccc(F)cc3)s2)c1	MBD2 DNA inh 34.1 | UHRF1 DNA bind inactive | MBD2 confirm inactive
COc1cc2c(cc1OC)CC(C(=O)NCc1ccccc1)NC2 (centres undefined)	MBD2 DNA inh 17 | UHRF1 DNA bind inactive | MBD2 confirm inactive
Cc1ccccc1NC(=O)N(C)[C@H]1C[C@H]2c3[nH]c4c(-c5ccc6c(c5)OCO6)cccc4c3CCN2C(=O)[C@H]1[C@H](C)O	none
Cc1ccc(CNCc2cccnc2)cc1	none
COCc1cn(-c2cccc(-c3noc4c3C(=O)N(CC(=O)N3CCOCC3)CC4)c2)nn1	none (no result: ASAP1 inh, ARFGAP1 inhibitor)
COC(=O)c1cc(C)oc1C	none (no result: ASAP1 inh, ARFGAP1 inhibitor)
COc1ccccc1NCCC(=O)O	none
O=C(O)c1ccc2c(c1)C(=O)/C(=C/c1ccccc1)C2=O	none
CN1C(=O)C[C@@](C#N)(C(=O)N2CCCC2)[C@H]1c1ccccc1	none (no result: ASAP1 inh, ARFGAP1 inhibitor)
COc1ccc(-c2c(Cc3ccccc3)nc(NC(=O)c3ccccc3)n2Cc2ccc(OC)cc2OC)cc1	none (no result: ASAP1 inh, ARFGAP1 inhibitor)
O=C(Nc1ccc(C(O)(C(F)(F)F)C(F)(F)F)cc1)c1c(F)cccc1F	none (no result: ASAP1 inh, ARFGAP1 inhibitor)
CCCSC1=N/C(=C\C=C\c2ccco2)C(=O)S1	LEDGF integ inh 69, UHRF1 MBD2 ctr 95, MBD2 DNA inh 57 | UHRF1 DNA bind 27 | MBD2 confirm inactive
O=C1c2cccc(NCCNCCO)c2C(=O)c2cccc(NCCNCCO)c21	UHRF1 MBD2 ctr 93, MBD2 DNA inh 107 | UHRF1 DNA bind 93 | MBD2 confirm 108
CC(C)CN1C(=O)C[C@]2(C(=O)N(C)c3ccc(NC(=O)C(F)(F)F)cc32)C1c1ccccc1 (some centres undefined)	none (no result: ASAP1 inh, ARFGAP1 inhibitor)
COc1ccc(C(C)=O)cc1COC(=O)c1ccc2c(c1)OCO2	MBD2 DNA inh 14 | UHRF1 DNA bind inactive | MBD2 confirm inactive
O=c1nc2c(O)cccn2c2c1c(=O)[nH]c1ccccc12	UHRF1 MBD2 ctr 42.8, MBD2 DNA inh 23.4 | UHRF1 DNA bind 25.1 | MBD2 confirm 25.8
CSc1nsc(SCC(=O)Nc2ccc(C(N)=O)cc2)n1	MBD2 DNA inh 22.7 | UHRF1 DNA bind inactive | MBD2 confirm inactive
CCOC(=O)C1=C(C)NC(=O)NC1C (centres undefined)	none
CC1(C)S[C@@H]2[C@H](NC(=O)[C@H](N)c3ccccc3)C(=O)N2[C@H]1C(=O)O	LEDGF integ inh 52!, UHRF1 MBD2 ctr 81!, MBD2 DNA inh 47! | UHRF1 DNA bind 77 | MBD2 confirm 31
O=C1NC(=S)S/C1=C\c1ccc(SCc2ccccc2)o1	LEDGF integ inh 43, UHRF1 MBD2 ctr 82, MBD2 DNA inh 29 | UHRF1 DNA bind inactive | MBD2 confirm inactive
Cc1ccc2nc(-c3ccc(NC(=O)CSc4nnc(Cc5cccs5)n4C)cc3)sc2c1	none (no result: ASAP1 inh, ARFGAP1 inhibitor)
CC(=O)OC12CCCN(C1)/C(=C/c1ccccc1)C2 (centres undefined)	none (no result: ASAP1 inh, ARFGAP1 inhibitor)
Cc1ccc(S(=O)(=O)NC(=O)Nc2cccc(S(=O)(=O)N(C)C)c2)cc1	MBD2 DNA inh 55.9 | UHRF1 DNA bind inactive | MBD2 confirm inactive
O=C(CSc1nnc(-c2ccccc2)n1-c1ccc(Cl)cc1)c1ccc(F)cc1	none (no result: ASAP1 inh, ARFGAP1 inhibitor)
O=C(CCS(=O)(=O)c1cc2c(cc1Cl)NC(=O)CO2)NCc1ccccc1	none
CC(C)CNC(=O)OCc1cn(Cc2ccc(Cl)cc2)nn1	none (no result: ASAP1 inh, ARFGAP1 inhibitor)
Oc1ccc(/C=N/NC(=S)Nc2cccnc2)c(O)c1	none
O=C(O)c1cccc(NC(=S)NC(=O)C(c2ccccc2)c2ccccc2)c1	MBD2 DNA inh 14 | UHRF1 DNA bind inactive | MBD2 confirm inactive
C=CCN1[C@H](C#N)[C@@H](c2ccc(C#Cc3ccccc3OC)cc2)[C@H]1CO	MBD2 DNA inh 14 (no result: ASAP1 inh, ARFGAP1 inhibitor) | UHRF1 DNA bind inactive | MBD2 confirm inactive
Cc1ccc(NC(=O)CN(C)CC(=O)Nc2c(C)cccc2C)c(Br)c1	MBD2 DNA inh 38 | UHRF1 DNA bind inactive | MBD2 confirm inactive
O=C(O)c1cccc(Sc2cc(Cl)ccc2C(=O)O)c1	MBD2 DNA inh 13 | UHRF1 DNA bind inactive | MBD2 confirm inactive
COc1ccc2c(CC(=O)N3CCN(S(=O)(=O)c4ccc(F)cc4)CC3)coc2c1	MBD2 DNA inh 73.0 | UHRF1 DNA bind inactive | MBD2 confirm inactive
CS(=O)(=O)N1CCC(C(=O)Nc2ccc(C(N)=O)cc2)CC1	MBD2 DNA inh 40.1 | UHRF1 DNA bind inactive | MBD2 confirm inactive
CN1c2ccsc2/C(=N/NC(=O)c2c(F)cccc2F)CS1(=O)=O	none
CS(=O)(=O)c1ccc(C(=O)Nc2nc(-c3ccco3)c(-c3ccco3)s2)cc1	LEDGF integ inh 89.0, UHRF1 MBD2 ctr 88.3, MBD2 DNA inh 40.9 | UHRF1 DNA bind inactive | MBD2 confirm inactive
Cc1ccc(NC(=S)N(CCCN2CCN(C)CC2)Cc2cccs2)cc1	UHRF1 MBD2 ctr 25.2, MBD2 DNA inh 16.3 | UHRF1 DNA bind inactive | MBD2 confirm inactive
CCCCCn1nnnc1C1(C)CCSCC(=O)N1Cc1ccco1 (centres undefined)	none (no result: ASAP1 inh, ARFGAP1 inhibitor)
O=C(N(c1ccccn1)c1ccccn1)C12CC3CC(CC(C3)C1)C2	none
COC(=O)c1ccc(Oc2ccc3nnc(C)n3n2)cc1	MBD2 DNA inh 13 | UHRF1 DNA bind inactive | MBD2 confirm inactive
CCCC[C@@H]1C(=O)N2N=Cc3ccccc3[C@H]2N2N=Cc3ccccc3[C@@H]12	none (no result: ASAP1 inh, ARFGAP1 inhibitor)

Assay outcomes as filed in PubChem BioAssay.
